In ChEMBL document CHEMBL1142991, “Structure-activity relationship study to understand the estrogen receptor-dependent gene activation of aryl- and alkyl-substituted 1H-imidazoles” (J Med Chem, 2007) one finds RBA, Activity and EC50 data, which are given here for 12 compounds.

Active and inactive are the calls of the source. No cut-off for these calls is given here.

Test [1] deals with T1, Estrogen receptor (Bos taurus) (UniProt P49884).
T1 sequence (whole entry): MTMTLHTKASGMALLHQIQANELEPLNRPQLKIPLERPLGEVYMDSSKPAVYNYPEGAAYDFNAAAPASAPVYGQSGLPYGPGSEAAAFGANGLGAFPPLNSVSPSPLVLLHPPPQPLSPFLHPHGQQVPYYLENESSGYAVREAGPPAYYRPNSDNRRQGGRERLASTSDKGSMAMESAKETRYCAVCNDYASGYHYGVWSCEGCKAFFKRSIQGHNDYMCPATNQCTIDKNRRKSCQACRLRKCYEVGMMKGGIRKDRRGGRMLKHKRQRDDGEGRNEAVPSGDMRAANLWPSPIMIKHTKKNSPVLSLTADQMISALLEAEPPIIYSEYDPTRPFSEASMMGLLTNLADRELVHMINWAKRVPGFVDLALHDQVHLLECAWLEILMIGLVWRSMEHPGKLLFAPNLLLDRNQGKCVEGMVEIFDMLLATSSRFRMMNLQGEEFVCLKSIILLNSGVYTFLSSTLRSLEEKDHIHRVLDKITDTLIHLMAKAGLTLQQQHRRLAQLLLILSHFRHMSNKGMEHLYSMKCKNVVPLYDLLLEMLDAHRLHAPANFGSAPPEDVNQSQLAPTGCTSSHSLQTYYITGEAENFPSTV
Put plainly: Displacement of [3H]estradiol from calf ER alpha after 16 hrs relative to estradiol. The essentials:
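Calf uterine cytosol as receptor source, shaken with 17β-[³H]estradiol and competitor at 4 °C for 16 h; dextran-coated charcoal stop, centrifugation, supernatant radioactivity counted. Six competitor concentrations; % bound label plotted against log concentration, and the concentration giving 50% displacement taken for competitor and for unlabeled estradiol to give relative binding affinity.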

The species entered for the next test is Homo sapiens. Put plainly: Decrease in COX activity.
Test [2] relates to MCF7-2A. As to the kind of experiment: Activation of transcriptional activity at ERalpha expressed in MCF7-2a cells assessed as luciferase expression at 10 uM relative to estradiol. Format: functional, cell-based, Homo sapiens. As to conditions: for EC50: Homo sapiens, MCF7-2A, in the assay text read “relative to estradiol” for “at 10 uM relative to estradiol”. The essentials: (§1)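 Reporter cells: MCF-7-2a (stable ERE_wtcluc) kept one week in DMEM with L-glutamine, antibiotics, dextran/charcoal-treated BCS (50 mL/L); seeded ~2.2 × 10⁵ cells/mL in six-well plates, compound added after 24 h at 10^-5 to 10^-10 M, 50 h incubation; lysed, luciferase luminescence read 10 s, normalized to Bradford protein; expressed as % of 10^-8 M estradiol; triplicate, single experiment.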

The subject of test [3] is MCF7-2A. Put plainly: Activation of transcriptional activity at ERalpha expressed in MCF7-2a cells assessed as luciferase expression relative to estradiol. Format: functional, cell-based. As to conditions: Homo sapiens. The essentials: as §1

The compound `Oc1ccc(-n2cc(-c3ccc(O)cc3Cl)nc2-c2ccc(O)cc2Cl)cc1` registered an RBA in test [1] of 0.09%. Besides, the result in the test listed under Homo sapiens was Active. In the case of `Oc1ccc(-c2nc(-c3ccc(O)cc3Cl)c(-c3ccccc3)n2-c2ccc(O)cc2)cc1`, the Activity in the test on MCF7-2A [2] is given as 40%.

For `Oc1ccc(-c2nc(-c3ccc(O)cc3Cl)cn2-c2ccc(O)cc2)cc1`, the result in the test filed under Homo sapiens was Active.

In the case of `CCc1c(-c2ccc(O)cc2)nc(-c2ccc(O)cc2)n1-c1ccccc1`, the Activity in the test on MCF7-2A [2] amounted to 60%. `Cc1c(-c2ccc(O)cc2Cl)nc(-c2ccc(O)cc2Cl)n1-c1ccc(O)cc1` returned an RBA in test [1] of 0.11%. As to `Oc1ccc(-c2nc(-c3ccc(O)cc3Cl)n(-c3ccc(O)cc3)c2-c2ccccc2)cc1`, the Activity in the test with MCF7-2A [2] worked out at 50%. As for `CCc1c(-c2ccc(O)cc2)nc(-c2ccc(O)cc2Cl)n1-c1ccc(O)cc1`, the RBA in test [1] came to 0.19%. Also, the EC50 (in general, the concentration needed to bring the measured effect to its halfway point) with MCF7-2A [3] was found to be 480 nM.

As for `CCc1c(-c2ccc(O)cc2)nc(-c2ccccc2)n1-c1ccc(O)cc1`, in the test with MCF7-2A [3], the EC50 was determined as 61 nM. The Activity with MCF7-2A [2] stood at 90%. Regarding `Oc1ccc(-c2nc(-c3ccc(O)cc3)n(-c3ccc(O)cc3)c2-c2ccccc2)cc1`, in the test with MCF7-2A [2], the Activity was determined as 100% and the EC50 is 350 nM. Take `Cc1c(-c2ccc(O)cc2)nc(-c2ccc(O)cc2)n1-c1ccc(O)cc1`: in the test with MCF7-2A [2], the Activity was 100% and the EC50 worked out at 140 nM. For `CCc1c(-c2ccc(O)cc2)nc(-c2ccc(O)cc2)n1-c1ccc(O)cc1`, the RBA in test [1] turned out to be 0.11%. Besides, in the test on MCF7-2A [2], the Activity was 140% and the EC50 was found to be 77 nM. On to `Oc1ccc(-c2cn(-c3ccc(O)cc3)c(-c3ccc(O)cc3Cl)n2)cc1`, for which, in the test filed under Homo sapiens, the result was inactive.
